Reference: ChEMBL document CHEMBL4316661, “Securinega Alkaloids from the Twigs of Securinega suffruticosa and Their Biological Activities” (J Nat Prod, 2019)

Experiments:
HCT-15 = assay: Cytotoxicity against human HCT15 cells after 48 hrs by SRB assay; format: cell-based; conditions: HCT-15, 48 h
[1] = Cytotoxicity against rat C6 cells assessed as cell viability at 20 uM after 24 hrs by MTT assay relative to control; format: cell-based; conditions: read-out: Activity
Summary of the method: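 C6 cells treated with 20 μM of each compound. Viability determined by MTT assay and expressed as a percentage. Means ± SD of three independent experiments.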

A549 = assay: Cytotoxicity against human A549 cells after 48 hrs by SRB assay; format: cell-based; conditions: A549, 48 h
C6 = assay: Neuroprotective activity in rat C6 cells assessed as NGF secretion at 20 uM after 24 hrs by ELISA relative to control; format: functional
Summary of the method: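 C6 cells given 20 μM of each compound for 24 h. NGF secreted into the C6-conditioned medium quantified by ELISA, as a percentage of the untreated control (set at 100%). Means ± SD of three independent experiments.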

SK-OV-3 = assay: Cytotoxicity against human SKOV3 cells after 48 hrs by SRB assay; format: cell-based; conditions: SK-OV-3, 48 h
SK-MEL-2 = assay: Cytotoxicity against human SK-MEL-2 cells after 48 hrs by SRB assay; format: cell-based; conditions: SK-MEL-2, 48 h
BV-2 [2] = assay: (§1) Cytotoxicity against mouse BV2 cells assessed as cell viability at 20 uM after 24 hrs by MTT assay relative to control; format: cell-based; conditions: bv-2, 24 h, 20 µM
Summary of the method: (§2)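 BV-2 microglia exposed to 20 μM of each compound. Viability read by MTT and given as a percentage. Means ± SD of three independent experiments.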

[3] = as §1; format: cell-based, BV-2; conditions: BV2 cells, read-out: Activity; summary of the method: as §2
BV-2 [4] = assay: Antiinflammatory activity in mouse BV2 cells assessed as inhibition of LPS-induced nitrite production after 24 hrs by Griess assay; format: functional, cell-based; conditions: BV-2, 24 h
Summary of the method: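 LPS-activated murine microglial BV-2 cells. IC50 taken as the concentration (μM) giving 50% inhibition of NO production. Means of three independent experiments, as means ± SD.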

| Structure (SMILES) | IC50 (HCT-15) [µM] | viability at 24 h, 20 µM [1] [%] | IC50 (A549) [µM] | Activity (C6) [%] | IC50 (SK-OV-3) [µM] | IC50 (SK-MEL-2) [µM] | Activity (BV-2 [2]) | viability at 24 h, 20 µM [3] [%] | IC50 (BV-2 [4]) [µM] |
| --- | --- | --- | --- | --- | --- | --- | --- | --- | --- |
| O=C1C=C2C=C[C@@H]3C[C@@]2(O1)[C@@H]1CCC(=O)C(=O)N31 | > 10 | 101 | > 10 | 172.7 | > 10 | > 10 |  |  |  |
| O=C1C=C2C=C[C@@H]3C[C@@]2(O1)[C@@]1(O)[C@H]2O[C@H]2CCN31 | 1.5 |  | 6.8 |  | 3.4 | 1.9 | Toxic |  |  |
| CO[C@H]1CCN2[C@@H]3C=CC4=CC(=O)O[C@]4(C3)[C@@H]2C1 | > 10 |  | > 10 |  | > 10 | > 10 |  | 88.7 | 31.5 |
| CO[C@H]1CCN2O[C@H]3C=CC[C@@]4(OC(=O)C=C34)[C@@H]2C1 | > 10 |  | > 10 |  | > 10 | > 10 |  |  |  |
| O=C1C=C2C=CCC[C@]2(c2ccccn2)O1 | > 10 |  | > 10 |  | > 10 | > 10 |  |  |  |
| O=C1C=C2C=C[C@@H]3C[C@@]2(O1)[C@@H]1[C@H]2O[C@H]2CCN31 | > 10 | 101 | > 10 | 145.3 | > 10 | > 10 |  | 92.8 | 12.6 |
| O=C1C=C2C=C[C@H](O)C[C@@H]2O1 | > 10 |  | > 10 |  | > 10 | > 10 |  |  |  |
| O=C1C=C2C=C[C@H]3C[C@]2(O1)[C@H]1CCCCN1O3 | > 10 |  | > 10 |  | > 10 | > 10 |  | 96.7 | 12.1 |
| O=C1C=C2C=C[C@H](O)C[C@]2(c2ccccn2)O1 | > 10 |  | > 10 |  | > 10 | > 10 |  |  |  |
| CO[C@H]1CCN2O[C@]34C=C[C@H](O)C[C@]3(OC(=O)C4)[C@@H]2C1 | > 10 |  | > 10 |  | > 10 | > 10 |  |  |  |
| O=C1C=C2C=C[C@H]3C[C@@]2(O1)[C@@H]1C[C@@H](O)CCN1O3 | > 10 |  | > 10 |  | > 10 | > 10 |  |  |  |
| CO[C@H]1CCN2[C@@H]3C=CC4=CC(=O)O[C@]4(C3)[C@H]2C1 | > 10 |  | > 10 |  | > 10 | > 10 |  | 108 | 7.7 |
| COc1cc([C@@H]2c3cc4c(cc3[C@@H](O[C@@H]3O[C@@H]5CO[C@@H](C)O[C@H]5[C@H](O)[C@H]3O)[C@H]3COC(=O)[C@H]23)OCO4)cc(OC)c1O [ETOPOSIDE] | 0.3 |  | 0.7 |  | 1.8 | 0.3 |  |  |  |
| CO[C@H]1CCN2O[C@@H]3C=CC4=CC(=O)O[C@]4(C3)[C@@H]2C1 [SECURINEGA AMAMINE D] | > 10 |  | > 10 |  | > 10 | > 10 |  | 86.5 | 23.9 |
| O=C1C=C2C=C[C@@H]3C[C@@]2(O1)[C@H]1CCCCN31 [SECURININE] | > 10 | 102 | > 10 | 141.1 | > 10 | > 10 |  | 101 | 1.1 |
| CCCCC/C=C/C(=O)CCc1ccc(O)c(OC)c1 [SHOGAOL] |  | 112 |  | 138.7 |  |  |  |  |  |
| CNC(=N)NCCC[C@H](N)C(=O)O [TILARGININE] |  |  |  |  |  |  |  | 99.7 |  |
